# Experimental data collected from several papers.
# Each line is one published result; the experiments were not run side by side.
# MCU: Calcium uniporter protein, mitochondrial (MCU, Homo sapiens, UniProt Q8NE86)
# BACE1: Beta-secretase 1 (BACE1, Homo sapiens, UniProt P56817)
# DRD2: D(2) dopamine receptor (DRD2, Homo sapiens, UniProt P14416)
SMILES,target,read-out,mode,method,pH,setting,IC50 [nM]
O=C(O)c1c(Cl)c(Cl)c(Cl)c(Cl)c1-c1c2cc(I)c(=O)c(I)c-2oc2c(I)c(O)c(I)cc12,"Delta-aminolevulinic acid dehydratase (Homo sapiens, UniProt P13716, C162A/K59N)",enzyme activity,inhibitor,absorbance,pH 8,,6900
NCCN.NCCN.NCCN.[Co+3],MCU,transporter uptake,inhibitor,,,,76
COc1cc(OC)c2c(O)c3c(=O)cc(C)oc3cc2c1,BACE1,enzyme activity,inhibitor,FRET,,,> 100000
CC(C)C[C@H](NC(=O)[C@H](Cc1ccccc1)NC(=O)[C@H](Cc1ccc(O)cc1)NC(=O)CNC(=O)[C@H](CCCCN)NC(=O)[C@H](CO)NC(=O)[C@H](CCC(N)=O)NC(=O)CNC(=O)[C@@H](NC(=O)[C@H](CO)NC(=O)[C@@H]1CCCN1C(=O)[C@H](CO)NC(=O)[C@H](CCC(N)=O)NC(=O)[C@H](Cc1ccc(O)cc1)NC(=O)[C@H](CCC(=O)O)NC(=O)[C@H](C)NC(=O)[C@H](CCCCN)NC(=O)[C@@H](N)Cc1ccccc1)C(C)C)C(=O)N[C@@H](Cc1ccccc1)C(=O)N[C@@H](CCCNC(=N)N)C(=O)N1CCC[C@H]1C(=O)N[C@@H](CCCNC(=N)N)C(=O)N[C@@H](CC(N)=O)C(N)=O,"Neuromedin-U receptor 2 (Mus musculus, UniProt Q8BZ39)",ligand displacement,,radioligand,,cell membranes,0.03
Cl.Cl.N.N.N.N.N.N.N.N.[N-3].[Ru+4].[Ru+4],MCU,transporter uptake,inhibitor,,,,2.2
Cc1ccc(-c2ncn(-c3ccc(Nc4nccc(-c5cccc(N6CCOCC6)c5)n4)cc3)n2)cn1,"Mitogen-activated protein kinase 8 (MAPK8, Homo sapiens, UniProt P45983)",enzyme activity,inhibitor,,,,67
N#CC(C#N)=Cc1cc(C(=O)CCl)c[nH]1,"Epidermal growth factor receptor (EGFR, Homo sapiens, UniProt P00533)",enzyme activity,inhibitor,mobility shift,,,13000
COc1ccc(C(=O)O)cc1S(=O)(=O)Nc1ccc(C(F)(F)F)cc1N1CCCCC1,"Endoplasmic reticulum aminopeptidase 2 (ERAP2, Homo sapiens, UniProt Q6P179, K392N)",enzyme activity,inhibitor,fluorescence,,,27000
COc1ccc2[nH]cc(CN3CCC(O)(c4ccc(SC)cc4)CC3)c2c1,DRD2,ion current,,,,,250
N.N.N.N.N.N.N.N.O=C(O)c1cccc1.O=C(O)c1cccc1.[Fe+2].[Fe+2].[N-3].[Ru+4].[Ru+4].c1cccc1.c1cccc1,MCU,transporter uptake,inhibitor,,,,10.5
Brc1cc2c(N3CCNCC3)nccn2c1,BACE1,enzyme activity,inhibitor,FRET,pH 5,,600000
C[C@H](N)Cn1ncc2ccc3c(c21)CCCO3,DRD2,ligand displacement,,radioligand,,,> 100000
